In ChEMBL document CHEMBL4602722, “Structural Studies on the Inhibitory Binding Mode of Aromatic Coumarinic Esters to Human Kallikrein-Related Peptidase 7” (J Med Chem, 2020):
The source made the active and inactive calls. No cut-off for these calls is given here.

Assays:
[1] = target: Kallikrein-7 (Homo sapiens) (UniProt P49862); assay: Inhibition of N-terminal SUMO and His6-tagged human KLK7 assessed as protease activity by measuring fluorogenic peptide substrate NFF-3 cleavage (reference value: >400 pmol/(min.ug)
[2] = target: Kallikrein-7 (Homo sapiens) (UniProt P49862); assay: Inhibition of N-terminal SUMO and His6-tagged human KLK7 expressed in Escherichia coli Rosetta (DE3) pLysS assessed as reduction in covalent KLK7-vaspin complex formation using compound pre-treated KLK7 incubated for 60 mins by Coomassie-staining based SDS-PAGE method
How it was run: (§1)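 KLK7 was pre-treated with 1 mM compound (10 % DMSO, 37 °C, 30 min) and concentrated on a 5 kDa spin column. It was then mixed with vaspin at a 3:1 molar ratio (3.15 μM KLK7, 1.05 μM vaspin) in 50 mM Tris, 150 mM NaCl, pH 8.0 (elsewhere stated as pH 7.5) at room temperature for up to 60 min. Time-point samples were boiled 5 min in reducing SDS buffer, run on 12 % gels and Coomassie-stained.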

[3] = target: Kallikrein-7 (Homo sapiens) (UniProt P49862); assay: Covalent binding affinity to of N-terminal SUMO and His6-tagged human KLK7 expressed in Escherichia coli Rosetta (DE3) pLysS assessed as compound binding to His57 of catalytic triad by mass spectrometry
[4] = target: Kallikrein-7 (Homo sapiens) (UniProt P49862); assay: Inhibition of N-terminal SUMO and His6-tagged human KLK7 assessed as reduction in vaspin-N-terminal cleavage using compound pre-treated KLK7 incubated for 60 mins by Coomassie-staining based SDS-PAGE method; how it was run: as §1
[5] = Stability in 100% DMSO at -20 degC for several months by ESI-MS and 1H NMR spectroscopy; assay type: physicochemical

Kallikrein-7 (Homo sapiens), sequence (P49862 30-253 limits assumed): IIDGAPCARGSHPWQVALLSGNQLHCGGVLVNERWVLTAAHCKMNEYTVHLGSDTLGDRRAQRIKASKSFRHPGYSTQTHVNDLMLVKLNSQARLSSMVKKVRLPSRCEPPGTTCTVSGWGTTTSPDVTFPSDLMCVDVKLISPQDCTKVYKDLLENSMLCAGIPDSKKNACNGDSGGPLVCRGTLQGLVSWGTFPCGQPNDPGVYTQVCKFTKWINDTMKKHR

Row | Activity [1] | inhibition [2] | Activity [3] | inhibition [4] | Stability [5] | SMILES
1 | < 0.1 pmol/min/µg | Active | Active | inactive | Stable | O=C(Oc1cccc(Br)c1)c1cc2cc(CCl)ccc2oc1=O
2 | < 0.1 pmol/min/µg | Active |  | inactive |  | O=C(Oc1cccc(I)c1)c1cc2cc(CCl)ccc2oc1=O
3 | < 0.1 pmol/min/µg | Active |  | inactive |  | O=C(Oc1cccc(Cl)c1)c1cc2cc(CCl)ccc2oc1=O
